# Reference: ChEMBL document CHEMBL5236602, “Synthesis and Characterization of NUC-7738, an Aryloxy Phosphoramidate of 3'-Deoxyadenosine, as a Potential Anticancer Agent” (J Med Chem, 2022)
# Active and inactive are the calls of the source. The rule behind the calls is not given here.
# Assays:
# [1] = tested on: KG-1; assay: Cytotoxicity against human KG-1 cells assessed as maximum cell growth inhibition incubated for 72 hrs by MTS assay relative to control; format: functional
# Outline: (§1)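 Cells from the 20-line panel were seeded the day before dosing, then exposed to compound for 72 h. MTS was added, followed by 4 h at 37 °C, and absorbance was read. Nine serial 3.16-fold dilutions were tested, top 198 μM, in duplicate. MI% is the maximum inhibitory effect across the tested concentration range.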
# [2] = tested on: MV4-11; assay: Cytotoxicity against human MV4-11 cells assessed as maximum cell growth inhibition incubated for 72 hrs by MTS assay relative to control; format: functional; outline: as §1
# [3] = tested on: CCRF-CEM; assay: Cytotoxicity against human CCRF-CEM cells assessed as cell death incubated for 72 hrs by MTS assay; format: functional; details: read-out: LC50 (the source's name)
# Outline: (§2)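 Contracted MTS assay. Cells seeded the day before treatment and exposed 72 h to nine serial concentrations (3.16-fold steps, top 198 μM), tested in duplicate. MTS added, then 4 h at 37 °C and absorbance read. LC50 is the concentration killing 50% of cells. MI% is the maximum inhibition over the tested range.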
# [4] = tested on: CCRF-CEM; assay: Cytotoxicity against human CCRF-CEM cells assessed as maximum cell growth inhibition incubated for 72 hrs by MTS assay relative to control; format: functional; outline: as §1
# [5] = tested on: HL-60; assay: Cytotoxicity against human HL-60 cells assessed as cell death incubated for 72 hrs by MTS assay; format: functional; details: read-out: LC50 (the source's name); outline: as §2
# [6] = tested on: HL-60; assay: Cytotoxicity against human HL-60 cells assessed as maximum cell growth inhibition incubated for 72 hrs by MTS assay relative to control; format: functional; outline: as §1
# [7] = tested on: KG-1; assay: Cytotoxicity against human KG-1 cells assessed as cell death incubated for 72 hrs by MTS assay; format: functional; outline: as §2
# [8] = tested on: MOLT-4; assay: Cytotoxicity against human MOLT-4 cells assessed as cell death incubated for 72 hrs by MTS assay; format: functional; details: read-out: LC50 (the source's name); outline: as §2
# [9] = tested on: MOLT-4; assay: Cytotoxicity against human MOLT-4 cells assessed as maximum cell growth inhibition incubated for 72 hrs by MTS assay relative to control; format: functional; outline: as §1
# [10] = tested on: K562; assay: Cytotoxicity against human K562 cells assessed as cell death incubated for 72 hrs by MTS assay; format: functional; details: read-out: LC50 (the source's name); outline: as §2
# [11] = tested on: K562; assay: Cytotoxicity against human K562 cells assessed as maximum cell growth inhibition incubated for 72 hrs by MTS assay relative to control; format: functional; outline: as §1
# [12] = tested on: HepG2; assay: Cytotoxicity against human HepG2 cells assessed as cell death incubated for 72 hrs by MTS assay; format: functional; details: read-out: LC50 (the source's name); outline: as §2
# [13] = tested on: HepG2; assay: Cytotoxicity against human HepG2 cells assessed as maximum cell growth inhibition incubated for 72 hrs by MTS assay relative to control; format: functional; outline: as §1
# [14] = tested on: MCF7; assay: Cytotoxicity against human MCF7 cells assessed as cell death incubated for 72 hrs by MTS assay; format: functional; details: read-out: LC50 (the source's name); outline: as §2
# [15] = tested on: MCF7; assay: Cytotoxicity against human MCF7 cells assessed as maximum cell growth inhibition incubated for 72 hrs by MTS assay relative to control; format: functional; outline: as §1
# [16] = molecular target: T1, Adenosine deaminase (Bos taurus, UniProt P56658); assay: Metabolic stability assessed as bovine recombinant adenosine deaminase-mediated 3'-deoxyinosine metabolite formation by measuring shift in maximum absorption at 62.5 uM measured after 2 mins by UV absorption spectra based analysis; format: ADME; details: cattle
# Outline: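 Bovine recombinant ADA suspension was diluted in phosphate buffer, pH 7.4, and filtered at 0.2 μm. Substrate at 62.5 μM was added to 17 μL of the ADA solution. UV spectra were scanned at 220–350 nm, 2 nm resolution, every 0.1 min for 10 min to 12 h, with an ADA-only blank subtracted. The read-out is the shift of the 265 nm maximum.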
# [17] = Stability in human plasma assessed as reduction in parent compound concentration at 20 uM measured after 4 hrs by UPLC-MS/MS analysis; format: ADME, cell-free
# Outline: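 Human plasma, with or without 1 μM EHNA as ADA inhibitor, was spiked with 20 μM compound at 37 °C/5% CO2. Samples were quenched in methanol, 1:3 sample:methanol, kept 30 min on ice and centrifuged. The supernatant was dried, reconstituted in 10% acetonitrile and quantified by UPLC-MS/MS over time.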
# [18] = tested on: Leukemic stem cell; assay: Cytotoxicity against human leukemic stem cells (Lin-/CD34+/CD38-/CD123+) in myeloid leukemia cell line KG-1a assessed as reduction in LSC population at >1 uM incubated for 72 hrs
# [19] = molecular target: T1, Adenosine deaminase; assay: Metabolic stability assessed as bovine recombinant adenosine deaminase-mediated 3'-deoxyinosine metabolite formation by measuring shift in maximum absorption at 62.5 uM measured upto 2 hrs by UV absorption spectra based analysis; format: ADME; details: cattle
# [20] = tested on: RL; assay: Potency index, ratio of 3'-Deoxyadenosine LC50 to test compound LC50 for cytotoxicity against human RL cells assessed as cell death incubated for 72 hrs by MTS assay; format: functional
# [21] = tested on: HL-60; assay: Potency index, ratio of 3'-Deoxyadenosine LC50 to test compound LC50 for cytotoxicity against human HL-60 cells assessed as cell death incubated for 72 hrs by MTS assay; format: functional
# [22] = tested on: K562; assay: Potency index, ratio of 3'-Deoxyadenosine LC50 to test compound LC50 for cytotoxicity against human K562 cells assessed as cell death incubated for 72 hrs by MTS assay; format: functional
# [23] = tested on: Jurkat; assay: Potency index, ratio of 3'-Deoxyadenosine LC50 to test compound LC50 for cytotoxicity against human Jurkat cells assessed as cell death incubated for 72 hrs by MTS assay; format: functional
# [24] = tested on: CCRF-CEM; assay: Potency index, ratio of 3'-Deoxyadenosine LC50 to test compound LC50 for cytotoxicity against human CCRF-CEM cells assessed as cell death incubated for 72 hrs by MTS assay; format: functional
# [25] = Prodrug conversion in human CCRF-CEM cells assessed as fold increase in 3'-dATP level at 50 uM incubated for 2 hrs by LC-MS/MS analysis relative to 3'-Deoxyadenosine; format: ADME, cell-based
# [26] = Prodrug conversion in human K562 cells assessed as fold increase in 3'-dATP level at 50 uM incubated for 2 hrs by LC-MS/MS analysis relative to 3'-Deoxyadenosine; format: ADME, cell-based; details: k562, 2 h
# [27] = Prodrug conversion in human HL-60 cells assessed as fold increase in 3'-dATP level at 50 uM incubated for 2 hrs by LC-MS/MS analysis relative to 3'-Deoxyadenosine; format: ADME, cell-based; details: hl-60, 2 h
# [28] = Prodrug conversion in human RL cells assessed as fold increase in 3'-dATP level at 50 uM incubated for 2 hrs by LC-MS/MS analysis relative to 3'-Deoxyadenosine; format: ADME, cell-based
# [29] = tested on: CCRF-CEM; assay: Cytotoxicity against deoxynucleotidyl transferase-positive human CCRF-CEM cells assessed as cell death preincubated with adenosine deaminase inhibitor, EHNA for 5 mins followed by compound addition and […]; format: functional, cell-based
# [30] = tested on: RL; assay: Cytotoxicity against deoxynucleotidyl transferase-negative human RL cells assessed as cell death preincubated with adenosine deaminase inhibitor, EHNA for 5 mins followed by compound addition and […]; format: functional, cell-based
# [31] = tested on: RL; assay: Cytotoxicity against deoxynucleotidyl transferase-negative human RL cells assessed as cell death preincubated with adenosine kinase inhibitor, A-134974 for 5 mins followed by compound addition and […]; format: functional, cell-based
# [32] = Prodrug activation assessed as Saccharomyces cerevisiae carboxypeptidase Y-mediated (2R)-2-(((((2S,4R,5R)-5-(6-amino-9H-purin-9-yl)-4-hydroxytetrahydrofuran-2-yl)methoxy)(hydroxy)phosphoryl)amino)propanoic acid formation at 5 mg measured over 1 hr by 31P-NMR analysis
# Outline: (§3)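 Prodrug (5 mg) in acetone-d6 with trizma buffer pH 7.6, with a t = 0 31P NMR (202 MHz) reference taken first. Carboxypeptidase Y stock (50 units/mL in trizma pH 7.6) added. 31P NMR spectra recorded over time to follow intermediate and aminoacyl phosphoramidate signals.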
# [33] = Prodrug activation assessed as Saccharomyces cerevisiae carboxypeptidase Y-mediated (2R)-2-(((((2S,4R,5R)-5-(6-amino-9H-purin-9-yl)-4-hydroxytetrahydrofuran-2-yl)methoxy)(phenoxy)phosphoryl)amino)propanoic acid formation at 5 mg measured for 4 mins by 31P-NMR analysis; outline: as §3
# [34] = Stability in human plasma assessed as reduction in parent compound concentration at 20 uM measured upto 4 hrs by UPLC-MS/MS analysis; format: ADME, cell-free
# [35] = Stability in human plasma assessed as reduction in parent compound concentration at 20 uM incubated for 4 hrs in presence of adenosine deaminase inhibitor, EHNA by UPLC-MS/MS analysis; format: ADME, cell-free
# [36] = Drug concentration in mouse plasma at 20 uM measured after 30 sec by UPLC-MS/MS analysis; format: ADME, cell-free
# [37] = Drug concentration in human plasma at 20 uM measured after 30 sec by UPLC-MS/MS analysis; format: ADME, cell-free
# [38] = Drug metabolism in mouse plasma assessed as metabolite formation by measuring reduction in parent compound concentration at 20 uM incubated for 24 hrs in presence of adenosine deaminase inhibitor, EHNA by UPLC/MS/MS analysis; format: ADME, cell-free
# [39] = tested on: Leukemic stem cell; assay: Cytotoxicity against human leukemic stem cells (Lin-/CD34+/CD38-/CD123+) in myeloid leukemia cell line KG-1a assessed as preferential cell killing incubated for 72 hrs
# T1 sequence (P56658 whole entry): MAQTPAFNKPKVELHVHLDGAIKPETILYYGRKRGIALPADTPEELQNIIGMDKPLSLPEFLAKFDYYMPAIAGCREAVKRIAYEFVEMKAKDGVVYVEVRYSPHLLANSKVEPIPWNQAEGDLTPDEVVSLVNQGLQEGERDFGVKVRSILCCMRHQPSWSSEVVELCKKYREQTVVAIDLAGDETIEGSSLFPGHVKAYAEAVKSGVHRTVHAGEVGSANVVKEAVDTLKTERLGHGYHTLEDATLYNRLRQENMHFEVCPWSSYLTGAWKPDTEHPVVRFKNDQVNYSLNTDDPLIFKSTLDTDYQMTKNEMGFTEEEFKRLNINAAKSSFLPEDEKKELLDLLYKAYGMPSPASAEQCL
smiles,measurement,setting,value
CC(=O)O[C@H]1C(=O)[C@@]2(C)[C@H]([C@H](OC(=O)c3ccccc3)[C@]3(O)C[C@H](OC(=O)[C@H](O)[C@@H](NC(=O)c4ccccc4)c4ccccc4)C(C)=C1C3(C)C)[C@]1(OC(C)=O)CO[C@@H]1C[C@@H]2O [PACLITAXEL],Imax,[1],89%
C[C@H](N[P@](=O)(OC[C@@H]1C[C@@H](O)[C@H](n2cnc3c(N)ncnc32)O1)Oc1ccccc1)C(=O)OCc1ccccc1,Imax,[2],100%
Nc1ncnc2c1ncn2[C@@H]1O[C@H](COP(=O)(NCC(=O)OCc2ccccc2)Oc2ccccc2)C[C@H]1O (some centres not stated),CC50,[3],14.9 µM
same,Imax,[4],94%
same,CC50,[5],45.2 µM
same,Imax,[6],82%
same,LC50,[7],136.56 µM
same,Imax,[1],65%
same,CC50,[8],3.55 µM
same,Imax,[9],93%
same,CC50,[10],15.4 µM
same,Imax,[11],92%
same,CC50,[12],142 µM
same,Imax,[13],59%
same,CC50,[14],15.5 µM
same,Imax,[15],87%
Nc1ncnc2c1ncn2[C@@H]1O[C@H](CO)C[C@H]1O [CORDYCEPIN],Stability,[16],Unstable
same,Stability,[17],Unstable
same,Activity,[18],Active
C[C@H](NP(=O)(OC[C@@H]1C[C@@H](O)[C@H](n2cnc3c(N)ncnc32)O1)Oc1ccccc1)C(=O)OCc1ccccc1 (some centres not stated) [FOSDESDENOSINE SIPALABENAMIDE],Stability,[19],Stable
same,RatioLC50,[20],3
same,RatioLC50,[21],3
same,RatioLC50,[22],3
same,RatioLC50,[23],200
same,RatioLC50,[24],3
same,fold change (FC),[25],3
same,fold change (FC),[26],3
same,fold change (FC),[27],3
same,fold change (FC),[28],3
same,Activity,[29],Active
same,Activity,[30],Active
same,Activity,[31],Active
same,Drug metabolism,[32],Metabolite_Detected
same,Drug metabolism,[33],Metabolite_Detected
same,Stability,[34],Stable
same,Stability,[35],Stable
same,"concentration at 0.5 min, 20 µM",[36],0.5 ng/mL
same,"concentration at 0.5 min, 20 µM",[37],10000 ng/mL
same,Drug metabolism,[38],Metabolite_Detected
same,Activity,[39],Active
same,Activity,[18],Active
C[C@H](N[P@@](=O)(OC[C@@H]1C[C@@H](O)[C@H](n2cnc3c(N)ncnc32)O1)Oc1ccccc1)C(=O)OCc1ccccc1,Imax,[1],90%
CCOC(=O)CCc1ccccc1OP(=O)(N[C@@H](C)C(=O)OCc1ccccc1)OC[C@@H]1C[C@@H](O)[C@H](n2cnc3c(N)ncnc32)O1 (some centres not stated),Imax,[1],69%
same,fold change (FC),[25],2
same,fold change (FC),[26],2
same,fold change (FC),[27],2
same,fold change (FC),[28],2
